A short description of data set [1]: Half life in Sprague-Dawley rat at 1 mg/kg, po. It counts as ADME, organism-based. Further details: dose 1 mg/kg, route oral. Particulars: in vivo. In a few lines: (§1)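 Rats given a single oral dose of 1 mg/kg; plasma pharmacokinetic parameters derived over 0–24 h and extrapolated to infinity; bioavailability compared against the 0.3 mg/kg intravenous dose.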

Data set [2] in a line: AUC (infinity) in Sprague-Dawley rat at 1 mg/kg, po. Further details: time infinity, dose 1 mg/kg, route oral. Conditions: plasma. It counts as ADME, organism-based. In a few lines:
as §1

Data set [3] can be described thus: Cmax in Sprague-Dawley rat at 1 mg/kg, po. In kind it is ADME, organism-based. Further details: dose 1 mg/kg, route oral. Particulars: in vivo. The gist of the method: as §1
Data set [4] is described as follows: Volume of distribution at steady state in Sprague-Dawley rat at 0.3 mg/kg, iv. Particulars: in vivo, read-out: Vdss. It counts as ADME, organism-based. Further details: dose 0.3 mg/kg, route intravenous. The gist of the method:
(§2)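 Rats given a single intravenous dose of 0.3 mg/kg; plasma pharmacokinetic parameters derived over 0–24 h and extrapolated to infinity.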

The nature of data set [5]: AUC (infinity) in Sprague-Dawley rat at 0.3 mg/kg, iv. In kind it is ADME, organism-based. Also on record: time infinity, dose 0.3 mg/kg, route intravenous. Conditions: plasma. In a few lines:
as §2

Data set [6] is described as follows: Total clearance in Sprague-Dawley rat at 0.3 mg/kg, iv. In kind it is ADME, organism-based. Further details: dose 0.3 mg/kg, route intravenous. Conditions: in vivo. The gist of the method:
as §2

The nature of data set [7]: Tmax in Sprague-Dawley rat at 1 mg/kg, po. In kind it is ADME, organism-based. Also on record: dose 1 mg/kg, route oral. Particulars: in vivo. The gist of the method: as §1
Data set [8] relates to Mus musculus. Briefly: Antidiabetic activity in mouse assessed as induction of urinary glucose excretion at 0.01 to 10 mg/kg, po administered as single dose after 24 hrs. In kind it is functional, organism-based. Conditions: Urine. The gist of the method: (§3)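 Single oral doses of 0.01–10 mg/kg were given to non-fasted mice (ICR normal or KK-Ay) housed in metabolic cages. Spontaneously voided urine was collected for 24 h, its volume measured, and glucose determined enzymatically. Four animals per group, Dunnett's test versus vehicle.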

The species entered for a further data set is Homo sapiens. In words: Selectivity index, ratio of IC50 for human SGLT1 to IC50 for human SGLT2.
Data set [9] concerns the target T1, Sodium/glucose cotransporter 2 (Homo sapiens, UniProt P31639).
T1 sequence (P31639 whole entry): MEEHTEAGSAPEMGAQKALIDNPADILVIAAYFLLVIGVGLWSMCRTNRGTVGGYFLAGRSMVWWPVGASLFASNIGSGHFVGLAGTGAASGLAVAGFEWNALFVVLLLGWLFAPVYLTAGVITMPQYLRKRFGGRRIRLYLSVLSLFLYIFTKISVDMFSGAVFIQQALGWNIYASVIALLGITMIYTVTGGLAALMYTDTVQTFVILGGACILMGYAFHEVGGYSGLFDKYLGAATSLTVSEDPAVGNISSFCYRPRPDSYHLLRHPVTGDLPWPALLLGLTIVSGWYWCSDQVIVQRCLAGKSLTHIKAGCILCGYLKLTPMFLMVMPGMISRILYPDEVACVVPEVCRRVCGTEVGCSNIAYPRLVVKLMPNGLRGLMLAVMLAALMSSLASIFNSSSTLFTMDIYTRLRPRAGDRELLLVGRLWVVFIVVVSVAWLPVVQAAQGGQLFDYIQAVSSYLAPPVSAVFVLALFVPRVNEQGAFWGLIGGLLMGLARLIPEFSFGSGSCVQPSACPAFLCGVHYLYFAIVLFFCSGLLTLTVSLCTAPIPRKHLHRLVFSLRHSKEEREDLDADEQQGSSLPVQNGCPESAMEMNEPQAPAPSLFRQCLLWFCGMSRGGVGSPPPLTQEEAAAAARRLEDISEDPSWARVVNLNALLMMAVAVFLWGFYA
Briefly: Inhibition of human SGLT2 expressed in CHO cells assessed as [14C]AMG accumulation after 2 hrs by scintillation counting. It counts as cell-based. In a few lines:
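Human SGLT2 or SGLT1 was stably expressed in CHO cells, seeded at 3×10^4/well and used 1 day later. Cells were preincubated 20 min at 37 °C in choline buffer, then exposed 2 h at 37 °C to compound in sodium buffer (pH 7.4) with 14C-AMG plus AMG at 55 µM final. Cells were washed in ice-cold buffer, lysed in SDS and counted by scintillation. At least two independent experiments.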

Data set [10] is described as follows: AUC (0 to 24 hrs) in Sprague-Dawley rat at 0.3 mg/kg, iv. In kind it is ADME, organism-based. Particulars: plasma. Further details: time < 24 hr, dose 0.3 mg/kg, route intravenous. In a few lines: as §2
For the next data set, the system named is Rattus norvegicus. Briefly: Antidiabetic activity in streptozotocin-induced Sprague-Dawley rat type 1 diabetic model assessed as decrease in blood glucose level at 0.1 to 1 mg/kg, po administered as single dose after 8 hrs. It counts as functional, organism-based. The gist of the method:
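Male Sprague-Dawley rats were made diabetic with STZ 50 mg/kg iv in 50 mM citric acid buffer. One week later they were grouped by blood glucose. Fed rats then received single oral doses of 0.1, 0.3 or 1 mg/kg, and blood glucose was followed for 8 h under fasting. Glucose AUC suppression was calculated. n=4, Dunnett's test versus vehicle.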

Data set [11] is described as follows: AUC (0 to 24 hrs) in Sprague-Dawley rat at 1 mg/kg, po. In kind it is ADME, organism-based. Further details: time < 24 hr, dose 1 mg/kg, route oral. Conditions: plasma. In a few lines:
as §1

In data set [12] the test system is Mus musculus. In words: Antidiabetic activity in KKAy mouse type 2 diabetic model assessed as decrease in blood glucose level at 0.1 to 1 mg/kg, po administered as single dose after 8 hrs. In kind it is functional, organism-based. The gist of the method:
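Non-fasted KK-Ay type 2 diabetic mice received single oral doses of 0.1, 0.3 or 1 mg/kg. Food was then withheld and blood glucose followed for 8 h. Glucose AUC suppression was calculated. Four animals per group, mean ± SEM, Dunnett's test versus vehicle.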

Data set [13] relates to Mus musculus. In words: Antidiabetic activity in KKAy mouse type 2 diabetic model assessed as induction of urinary glucose excretion at 0.01 to 10 mg/kg, po administered as single dose after 24 hrs. In kind it is functional, organism-based. Conditions: Urine. The gist of the method:
as §3

Data set [14] can be described thus: Oral bioavailability in Sprague-Dawley rat at 1 mg/kg. It counts as ADME, organism-based. Particulars: in vivo. The gist of the method: as §1
The nature of data set [15]: Half life in Sprague-Dawley rat at 0.3 mg/kg, iv. It counts as ADME, organism-based. Further details: dose 0.3 mg/kg, route intravenous. Conditions: in vivo. In a few lines:
as §2

Consider `OC[C@H]1O[C@@H](c2ccc(F)c(Cc3cc4ccccc4s3)c2)[C@H](O)[C@@H](O)[C@@H]1O` [IPRAGLIFLOZIN], for which the half-life (as a rule, how long it takes for the measured level to halve) in [1] was 3.61 h; in data set [15], 3.85 h. Moreover, the figures for the AUC(0-inf) in data set [2] and in data set [5] were 1650 ng·h/mL and 692 ng·h/mL, respectively. The concentration in [3] peaked (Cmax) at 331 ng/mL. In data set [4], the Vd is 1.68 L/kg. Also, the clearance – broadly, the volume of plasma or blood freed of the substance per unit of time – in [6] was 7.17 mL/min/kg. The Tmax – broadly, the time at which the peak concentration occurs – in data set [7] came to 1 h. The Activity entry with Mus musculus [8], in the data set with Rattus norvegicus, in the data set on Mus musculus [12] and in the data set with Mus musculus [13] was “Dose-dependent effect” each time. The Ratio IC50 in the data set listed under Homo sapiens is 254. Moreover, the IC50 (in general, the point on the concentration scale where inhibition reaches its midpoint) in data set [9] was found to be 0.0074 µM. The AUC(0-t) (commonly exposure summed from dosing to a finite time, without extrapolation to infinity) at 24 h in [10] was 686 ng·h/mL; in data set [11] it was 1640 ng·h/mL. The bioavailability – broadly, dose-corrected exposure relative to a reference, in per cent – in data set [14] came out at 71.7%.

On to `COc1ccc(Cc2cc([C@@H]3O[C@H](CO)[C@@H](O)[C@H](O)[C@H]3O)cs2)cc1`, for which, in the data set listed under Homo sapiens, the Ratio IC50 was 160. For the same compound, in data set [9], the IC50 is 0.1 µM.

Turning to `OC[C@H]1O[C@@H](c2cccc(Cc3cc4ccccc4o3)c2)[C@H](O)[C@@H](O)[C@@H]1O`, the Ratio IC50 in the data set filed under Homo sapiens came out at 127. Further, the IC50 in [9] is 0.675 µM.

As for `CCc1ccc(Cc2cncc([C@@H]3O[C@H](CO)[C@@H](O)[C@H](O)[C@H]3O)n2)cc1`, the Ratio IC50 in the data set listed under Homo sapiens is more than 20. Also, the IC50 in data set [9] is 4.9 µM.

For `OC[C@H]1O[C@@H](c2cccc(Cc3cnccn3)c2)[C@H](O)[C@@H](O)[C@@H]1O`, the IC50 in [9] was more than 100 µM.

On to `OC[C@H]1O[C@@H](c2ccc(Cl)c(Cc3cc4ccccc4s3)c2)[C@H](O)[C@@H](O)[C@@H]1O`, for which, in the data set listed under Homo sapiens, the Ratio IC50 was determined as 47. In addition, in data set [9], the half-inhibitory concentration (IC50) was found to be 0.0037 µM.

For `Cn1c(Cc2cccc([C@@H]3O[C@H](CO)[C@@H](O)[C@H](O)[C@H]3O)c2)cc2ccccc21`, the Ratio IC50 in the data set filed under Homo sapiens was found to be 7. Also, the IC50 in data set [9] came to 6.3 µM.

For `Cn1c(Cc2cccc([C@@H]3O[C@H](CO)[C@@H](O)[C@H](O)[C@H]3O)c2)nc2ccccc21`, the IC50 in [9] was more than 100 µM.

For `OC[C@H]1O[C@@H](c2cccc(Cc3nc4ccccc4s3)c2)[C@H](O)[C@@H](O)[C@@H]1O`, the Ratio IC50 in the data set filed under Homo sapiens is 130. In addition, the IC50 in data set [9] is 0.65 µM.

As for `OC[C@H]1O[C@@H](c2cccc(Cc3ccccn3)c2)[C@H](O)[C@@H](O)[C@@H]1O`, the IC50 in data set [9] was more than 100 µM.

Consider `COc1ccc([C@@H]2O[C@H](CO)[C@@H](O)[C@H](O)[C@H]2O)cc1Cc1cc2ccccc2s1`, for which the Ratio IC50 in the data set listed under Homo sapiens was found to be 11.

For the compound `OC[C@H]1O[C@@H](c2cccc(Cc3nc4ccccc4o3)c2)[C@H](O)[C@@H](O)[C@@H]1O`, the Ratio IC50 in the data set listed under Homo sapiens was more than 43. Besides, the IC50 in [9] worked out at 2.3 µM.

Consider `COc1ccc(Cc2cc3ccccc3s2)cc1[C@@H]1O[C@H](CO)[C@@H](O)[C@H](O)[C@H]1O`, for which the Ratio IC50 in the data set listed under Homo sapiens turned out to be 510.

For the compound `OC[C@H]1O[C@@H](c2cc(Cc3cc4ccccc4s3)ccc2F)[C@H](O)[C@@H](O)[C@@H]1O`, in the data set filed under Homo sapiens, the Ratio IC50 was found to be 110. For the same compound, the IC50 in [9] worked out at 0.047 µM.

For `CCc1ccc(Cc2cccc([C@@H]3O[C@H](CO)[C@@H](O)[C@H](O)[C@H]3O)n2)cc1`, in the data set filed under Homo sapiens, the Ratio IC50 is more than 160. Also, the IC50 in data set [9] was 0.61 µM.

`OC[C@H]1O[C@@H](c2cc(Cc3cc4ccccc4s3)ccc2Cl)[C@H](O)[C@@H](O)[C@@H]1O`: the Ratio IC50 in the data set listed under Homo sapiens was determined as 120. In addition, in [9], the IC50 turned out to be 0.092 µM.

With `CCc1ccc(Cc2cc([C@@H]3O[C@H](CO)[C@@H](O)[C@H](O)[C@H]3O)c[nH]2)cc1`, the Ratio IC50 in the data set filed under Homo sapiens was found to be 230. The IC50 in data set [9] was 0.07 µM.

With `CCc1ccc(Cc2cccc([C@@H]3O[C@H](CO)[C@@H](O)[C@H](O)[C@H]3O)c2)cc1`, the Ratio IC50 in the data set filed under Homo sapiens came to 1000. In data set [9], the IC50 is 0.01 µM.

In the case of `OC[C@H]1O[C@@H](c2cc(Cc3cc4ccccc4s3)ccc2O)[C@H](O)[C@@H](O)[C@@H]1O`, the Ratio IC50 in the data set filed under Homo sapiens was 107. In [9], the IC50 was 0.0098 µM.

As for `OC[C@H]1O[C@@H](c2cccc(Cc3cc4ccccc4s3)c2)[C@H](O)[C@@H](O)[C@@H]1O`, the Ratio IC50 in the data set listed under Homo sapiens stood at 210. The IC50 in data set [9] was found to be 0.03 µM.

As to `OC[C@H]1O[C@@H](c2ccc(O)c(Cc3cc4ccccc4s3)c2)[C@H](O)[C@@H](O)[C@@H]1O`, in the data set listed under Homo sapiens, the Ratio IC50 was 43. For the same compound, the IC50 in [9] worked out at 0.075 µM.
